Results as given in ChEMBL document CHEMBL4689842, “EUbOPEN Chemogenomics Library wave 1” (2021).

Tested on: HEK-293T
Assay: Multiplex assay against HEK293T;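 for Population Tubulin-Different-Phenotype (%): share of the cells with healthy nuclei that show this phenotype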
Type: toxicity, cell-based
Settings: human
Procedure, shortened: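 Live cells were stained at seeding with Hoechst33342, BioTracker Green Microtubule Cytoskeleton Dye, MitoTracker Red and Annexin V Alexa Fluor 680, then imaged on a CQ1 microscope at 37°C and 5% CO2 after compound addition. CellPathfinder machine-learning gating split cells into Hoechst high-intensity objects or normal cells. Normal cells were split into healthy, pyknosed or fragmented nuclei, and pyknosed cells into mitotic or apoptotic. Tubulin, mitochondrial-mass and membrane-permeability phenotypes are per cents of healthy-nucleus cells.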

[1] = 12 h, 1 µM, compound concentration 1 uM, replicate 1
[2] = 12 h, 1 µM, compound concentration 1 uM, replicate 2
[3] = 12 h, 10 µM, compound concentration 10 uM, replicate 1
[4] = 12 h, 10 µM, compound concentration 10 uM, replicate 2
[5] = 24 h, 1 µM, compound concentration 1 uM, replicate 1
[6] = 24 h, 1 µM, compound concentration 1 uM, replicate 2
[7] = 24 h, 10 µM, compound concentration 10 uM, replicate 1
[8] = 24 h, 10 µM, compound concentration 10 uM, replicate 2
[9] = 48 h, 1 µM, compound concentration 1 uM, replicate 1
[10] = 48 h, 1 µM, compound concentration 1 uM, replicate 2
[11] = 48 h, 10 µM, compound concentration 10 uM, replicate 1
[12] = 48 h, 10 µM, compound concentration 10 uM, replicate 2

In the case of Cc1c(-c2ccc(O)cc2)n(Cc2ccc(OCCN3CCCCCC3)cc2)c2ccc(O)cc12 [BAZEDOXIFENE], the “Population Apoptotic (%)” value [1] is reported as 40%, the “Population Fragmented Nuclei (%)” value [1] is reported as 15% and the “Population Healthy Nuclei (%)” value [1] is reported as 32%. For the same molecule, the “Population Hoechst High Intensity Objects (%)” value [1] was 16%, the “Population Membrane Permeable-Phenotype (%)” value [1] was 0% and the “Population Mitochondria Different-Phenotype (%)” value [1] was 93%. For the same molecule, the “Population Mitotic Cells (%)” value [1] was 59%, the “Population Normal (%)” value [1] was 83% and the “Population Pyknosed Nuclei (%)” value [1] was 52%. For the same molecule, the “Population Tubulin-Different-Phenotype (%)” value [1] was 77%, the “Population Apoptotic (%)” value [2] was 12% and the “Population Fragmented Nuclei (%)” value [2] was 10%. For the same molecule, the “Population Healthy Nuclei (%)” value [2] was 43%, the “Population Hoechst High Intensity Objects (%)” value [2] was 6% and the “Population Membrane Permeable-Phenotype (%)” value [2] was 11%. The “Population Mitochondria Different-Phenotype (%)” value [2] was 36%, the “Population Mitotic Cells (%)” value [2] was 87% and the “Population Normal (%)” value [2] was 93%. The “Population Pyknosed Nuclei (%)” value [2] was 46%, the “Population Tubulin-Different-Phenotype (%)” value [2] was 38% and the “Total Cell Count” value [2] was 168. The “Population Fragmented Nuclei (%)” value [3] was 14%, the “Population Healthy Nuclei (%)” value [3] was 8% and the “Population Hoechst High Intensity Objects (%)” value [3] was 21%. For the same molecule, the “Population Membrane Permeable-Phenotype (%)” value [3] was 0%, the “Population Mitochondria Different-Phenotype (%)” value [3] was 90% and the “Population Normal (%)” value [3] was 78%. The “Population Pyknosed Nuclei (%)” value [3] was 77%, the “Population Tubulin-Different-Phenotype (%)” value [3] was 72% and the “Total Cell Count” value [3] was 161. The “Population Apoptotic (%)” value [4] was 88%, the “Population Fragmented Nuclei (%)” value [4] was 9% and the “Population Healthy Nuclei (%)” value [4] was 7%. For the same molecule, the “Population Hoechst High Intensity Objects (%)” value [4] was 10%, the “Population Membrane Permeable-Phenotype (%)” value [4] was 10% and the “Population Mitochondria Different-Phenotype (%)” value [4] was 100%. The “Population Mitotic Cells (%)” value [4] was 11%, the “Population Normal (%)” value [4] was 89% and the “Population Pyknosed Nuclei (%)” value [4] was 83%. For the same molecule, the “Population Tubulin-Different-Phenotype (%)” value [4] was 100%, the “Total Cell Count” value [4] was 159 and the “Population Apoptotic (%)” value [5] was 44%. For the same molecule, the “Population Fragmented Nuclei (%)” value [5] was 13%, the “Population Healthy Nuclei (%)” value [5] was 45% and the “Population Hoechst High Intensity Objects (%)” value [5] was 13%. For the same molecule, the “Population Membrane Permeable-Phenotype (%)” value [5] was 5%, the “Population Mitochondria Different-Phenotype (%)” value [5] was 84% and the “Population Mitotic Cells (%)” value [5] was 55%. The “Population Normal (%)” value [5] was 86%, the “Population Pyknosed Nuclei (%)” value [5] was 40% and the “Population Tubulin-Different-Phenotype (%)” value [5] was 54%. For the same molecule, the “Total Cell Count” value [5] was 180, the “Population Apoptotic (%)” value [6] was 18% and the “Population Fragmented Nuclei (%)” value [6] was 8%. The “Population Healthy Nuclei (%)” value [6] was 50%, the “Population Hoechst High Intensity Objects (%)” value [6] was 8% and the “Population Membrane Permeable-Phenotype (%)” value [6] was 9%. The “Population Mitochondria Different-Phenotype (%)” value [6] was 40%, the “Population Mitotic Cells (%)” value [6] was 81% and the “Population Normal (%)” value [6] was 91%. For the same molecule, the “Population Tubulin-Different-Phenotype (%)” value [6] was 53%, the “Total Cell Count” value [6] was 207 and the “Population Apoptotic (%)” value [7] was 96%. The “Population Fragmented Nuclei (%)” value [7] was 13%, the “Population Healthy Nuclei (%)” value [7] was 9% and the “Population Hoechst High Intensity Objects (%)” value [7] was 21%. The “Population Membrane Permeable-Phenotype (%)” value [7] was 0%, the “Population Mitochondria Different-Phenotype (%)” value [7] was 100% and the “Population Mitotic Cells (%)” value [7] was 3%. For the same molecule, the “Population Normal (%)” value [7] was 78%, the “Population Pyknosed Nuclei (%)” value [7] was 76% and the “Population Tubulin-Different-Phenotype (%)” value [7] was 92%. For the same molecule, the “Total Cell Count” value [7] was 175, the “Population Apoptotic (%)” value [8] was 90% and the “Population Fragmented Nuclei (%)” value [8] was 9%. The “Population Healthy Nuclei (%)” value [8] was 5%, the “Population Hoechst High Intensity Objects (%)” value [8] was 8% and the “Population Membrane Permeable-Phenotype (%)” value [8] was 33%. The “Population Mitochondria Different-Phenotype (%)” value [8] was 88%, the “Population Mitotic Cells (%)” value [8] was 10% and the “Population Normal (%)” value [8] was 91%. The “Population Pyknosed Nuclei (%)” value [8] was 84%, the “Population Tubulin-Different-Phenotype (%)” value [8] was 88% and the “Total Cell Count” value [8] was 168. For the same molecule, the “Population Apoptotic (%)” value [9] was 39%, the “Population Fragmented Nuclei (%)” value [9] was 14% and the “Population Healthy Nuclei (%)” value [9] was 69%. For the same molecule, the “Population Hoechst High Intensity Objects (%)” value [9] was 9%, the “Population Membrane Permeable-Phenotype (%)” value [9] was 3% and the “Population Mitochondria Different-Phenotype (%)” value [9] was 41%. The “Population Mitotic Cells (%)” value [9] was 60%, the “Population Normal (%)” value [9] was 90% and the “Population Pyknosed Nuclei (%)” value [9] was 16%. The “Population Tubulin-Different-Phenotype (%)” value [9] was 40%, the “Total Cell Count” value [9] was 275 and the “Population Apoptotic (%)” value [10] was 12%. The “Population Fragmented Nuclei (%)” value [10] was 3%, the “Population Healthy Nuclei (%)” value [10] was 75% and the “Population Hoechst High Intensity Objects (%)” value [10] was 2%. The “Population Membrane Permeable-Phenotype (%)” value [10] was 4%, the “Population Mitochondria Different-Phenotype (%)” value [10] was 19% and the “Population Mitotic Cells (%)” value [10] was 87%. The “Population Normal (%)” value [10] was 97%, the “Population Pyknosed Nuclei (%)” value [10] was 21% and the “Population Tubulin-Different-Phenotype (%)” value [10] was 32%. The “Total Cell Count” value [10] was 314, the “Population Apoptotic (%)” value [11] was 91% and the “Population Fragmented Nuclei (%)” value [11] was 22%. The “Population Healthy Nuclei (%)” value [11] was 1%, the “Population Hoechst High Intensity Objects (%)” value [11] was 23% and the “Population Membrane Permeable-Phenotype (%)” value [11] was 0%. The “Population Mitochondria Different-Phenotype (%)” value [11] was 100%, the “Population Mitotic Cells (%)” value [11] was 8% and the “Population Normal (%)” value [11] was 76%. The “Population Pyknosed Nuclei (%)” value [11] was 75%, the “Population Tubulin-Different-Phenotype (%)” value [11] was 50% and the “Total Cell Count” value [11] was 178. For the same molecule, the “Population Apoptotic (%)” value [12] was 95%, the “Population Fragmented Nuclei (%)” value [12] was 20% and the “Population Healthy Nuclei (%)” value [12] was 6%. For the same molecule, the “Population Hoechst High Intensity Objects (%)” value [12] was 9%, the “Population Membrane Permeable-Phenotype (%)” value [12] was 20% and the “Population Mitochondria Different-Phenotype (%)” value [12] was 90%. The “Population Mitotic Cells (%)” value [12] was 4%, the “Population Normal (%)” value [12] was 90% and the “Population Pyknosed Nuclei (%)” value [12] was 72%. For the same molecule, the “Population Tubulin-Different-Phenotype (%)” value [12] was 90% and the “Total Cell Count” value [12] was 163.
